Hits are enriched below; roughly 1.5% of the tested compounds scored in any of these assays.
SENP1 inh: human SENP1 catalytic domain inhibitors, primary screen, biochemical, FRET, uHTS; recombinant SENP1 catalytic domain, CyPet-SUMO1-YPet FRET cleavage; inhibition, % at 10 µM; hit rate 0.21% among 360,000; AID 624204, 2012;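 active = inhibition at least 30% at 10 µM, raw YFP signal under a set limit, fluorescence ratio 0.5 to 1.5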;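 note: 0% = enzyme with DMSO and 100% = no enzyme wells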
Target sequence (Q9P0U3 419-644 limits assumed): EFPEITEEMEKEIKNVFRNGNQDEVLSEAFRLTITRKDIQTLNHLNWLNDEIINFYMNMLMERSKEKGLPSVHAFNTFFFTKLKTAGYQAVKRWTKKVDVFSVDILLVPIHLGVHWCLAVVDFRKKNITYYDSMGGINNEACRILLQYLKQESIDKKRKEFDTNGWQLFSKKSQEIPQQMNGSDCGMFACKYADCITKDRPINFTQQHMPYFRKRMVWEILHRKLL
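Material: hSENP1 catalytic domain, recombinant; medium: Tris pH 8 with BME, BSA, NP40 and catalase; compound: single concentration of 10 µM compound, 0.5% DMSO final; technique: FRET read of cyan and yellow fluorescence; timing: 50 min enzyme reaction, room temperature, light-protected; reagent: SFCypet-SUMO1-SFYpet substrate at 25 nM; control set: no-enzyme low, enzyme-DMSO high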
Platelet DG rel: inhibitors of platelet dense granule secretion, primary screen, cell-based, MLPCN, human platelets; human platelet-rich plasma, SFLLRN dense granule ATP release, luminescence; inhibition, %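 (compounds screened at 7.5 µM in platelet-rich plasma)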; hit rate 0.22% among 300,000;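 active = mean replicate score, as percent of positive control, at or above 50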
Myeloid diff 2: induction of myeloid progenitor differentiation, primary screen, cell-based, flow cytometry, MLPCN library | ER-HoxA9 myeloid progenitors, lysozyme-GFP differentiation | calls only at 10 µM | hit rate 1% among 360,000 | AID 624256, 2012;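 active = normalized GFP-positive differentiation at or above the plate's own cutoff, the solvent-only control mean plus 3 SD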;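 note: cells exposed to compound for four days before flow analysis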
VLA-4 inh: inhibition in human VLA-4 binding assay, primary screen, VLA-4 allosteric modulator project, MLPCN library, flow cytometry, VLA-4 expressing cells | Integrin alpha-4 (Homo sapiens), P13612 | ligand binding flow cytometry | inhibition, % (about 7 µM as worked out from the volumes in the protocol) | hit rate 0.2% among 330,000 | AID 2557, 2010; in the data active = inhibition above about 50%
VLA-4 allo CP: retest of VLA-4 allosteric modulators, confirmation, cell-based, cherry-picked plates, U937, HUTS-21 LIBS antibody; shares compounds with VLA-4 inh; U937 cells, HUTS-21 LIBS mAb binding, flow cytometry; LDV ligand present at threefold Kd; hit rate 2% among 1,300; inhibition, % at 6.7 µM; in the data active = inhibition above about 40%;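 note: 0% = ligand without compound and 100% = no ligand background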
* = called active by the depositor; i = inactive; ? = inconclusive; / = no result shown.

SMILES | SENP1 inh | Platelet DG rel | Myeloid diff 2 | VLA-4 inh | VLA-4 allo CP
CN(C(=O)COC(=O)c1ccccc1Cc1ccccc1)C1CCS(=O)(=O)C1 (stereo not given) | 0.5 | -3.1 | i | -9.4 | /
CCCCc1ccc(NC(=O)c2ccc(N(C)S(C)(=O)=O)cc2)cc1 | -1.5 | -5.1 | ? | 8.3 | /
CC(C)NC(=O)c1csc(COCCO)n1 | -0.4 | / | i | / | /
CCOc1ccccc1C1CC(=O)Nc2cc3c(cc21)OCCO3 (stereo not given) | 0.5 | -4.7 | / | 0.0 | /
Cc1cc(C)c(S(=O)(=O)N2CCN(C(=O)c3cc(=O)[nH]c4ccccc34)CC2)c(C)c1 | -0.5 | / | i | -9.3 | /
CC(C)C(=O)Nc1nnc(S(=O)(=O)N2CCCc3ccccc32)s1 | -5.3 | -10.1 | i | 51.3* | 2.7
CCOc1ccccc1CNC(=O)Cn1c(=O)oc2ccccc21 | -1.1 | 1.5 | i | 26.0 | /
COc1ccc(Br)cc1S(=O)(=O)n1c([N+](=O)[O-])cnc1C | -0.5 | 2.7 | i | 45.4 | -13.4
Cc1cc(C)cc(N(CC(=O)N2CCn3c2nc2ccccc23)S(=O)(=O)c2c(C)noc2C)c1 | -2.8 | 8.4 | i | 4.6 | /
CC(C)C(NC(=O)c1ccc(C(C)(C)C)cc1)C(=O)NCc1ccccn1 (stereo not given) | 3.5 | / | i | 14.6 | /
COc1ccccc1C1C(C#N)=C(N)N(N(C)C)C2=C1C(=O)CC(C)(C)C2 (stereo not given) | 3.2 | 2.4 | i | 4.9 | /
Cc1ccc(C(=O)N2CCC(C)CC2)cc1NC1=NC2CS(=O)(=O)CC2S1 (stereo not given) | 2.1 | -3.0 | i | 66.6* | -0.1
CCC(=NNC(=O)c1cccc(S(=O)(=O)N2CCOCC2)c1)c1ccccc1 | -0.1 | / | i | 49.7* | 6.1
CC(=O)N1CCc2cc(S(=O)(=O)N3CCc4ccccc43)ccc21 | 0.0 | -10.3 | i | 1.4 | /
Cc1cc(C)cc(NC(=S)N2CCC(NC(=O)C3CCCCC3)CC2)c1 | 6.3 | -8.1 | i | 9.0 | /
Cc1c(C)c2ccc(OCC(=O)NCCN3CCOCC3)cc2oc1=O | 1.9 | -2.8 | i | -2.2 | /
O=C(CC1SC(=O)N(c2ccccc2)C1=O)Nc1ccccc1 (stereo not given) | 2.3 | 0.1 | i | 5.6 | /
O=Cc1cnc(N2CCN(c3ccccc3)CC2)s1 | -0.1 | -1.7 | i | 52.1* | 1.2
Cc1ccc(NC(=O)CN(C)C(=O)COC(=O)c2nc3nccc(C)n3n2)cc1 | -0.3 | / | i | 24.8 | /
CC(=O)N[C@H](Cc1c[nH]c2ccccc12)C(=O)O | 0.0 | -6.8 | i | 50.1* | 1.6
CN(C1CCCCC1)S(=O)(=O)c1cccc2nsnc12 | 1.4 | 4.1 | i | 2.3 | /
CCN(CC)S(=O)(=O)c1ccc(N2CCOCC2)c(NC(=O)c2ccc(F)cc2)c1 | 1.1 | -0.4 | i | -6.0 | /
Cn1c(/C(C#N)=C/c2cccc(O)c2)nc2ccccc21 | -13.2 | 6.6 | i | 11.4 | /
CCC(Cc1ccccc1)NC(=O)c1ccc2nc(N3CCOCC3)sc2c1 (stereo not given) | 1.2 | -0.3 | i | 10.5 | 3.3
Cc1ccc(C(=O)N/N=c2\sc3ccccc3n2C)cc1 | 3.1 | -15.7 | i | 49.4 | -6.9
SMILES | SENP1 inh | Platelet DG rel | Myeloid diff 2 | VLA-4 inh | VLA-4 allo CP
COc1ccc(N(CC(=O)NCc2ccc(C)cc2)S(=O)(=O)c2c(C)[nH]c(=O)[nH]c2=O)cc1 | 3.0 | -0.6 | i | -20.1 | /
CCOc1ccc(/C=C2\SC(=S)N(NS(=O)(=O)c3ccccc3)C2=O)cc1OC | -0.8 | 7.9 | i | 7.2 | /
Cc1ccc(S(=O)(=O)Nc2ccc(-c3ccc4nncn4n3)cc2)cc1 | 7.3 | 18.9 | i | 0.5 | /
COc1ccc2c(Cl)c(C(=O)N/N=C/c3ccc4c(c3)OCO4)sc2c1 | -0.2 | 9.3 | i | 2.5 | /
CC(C)C1C(=O)N(Cc2cn(CCC3OCCCO3)nn2)CCS(=O)(=O)N1Cc1ccc(-c2ccc(Cl)c(Cl)c2)cc1 (stereo not given) | -1.2 | / | i | / | /
NS(=O)(=O)c1ccc(CNC(=O)Cc2ccccc2[N+](=O)[O-])cc1 | -0.2 | 2.4 | i | 1.2 | /
CCN1CCN(CC(O)COc2ccc(C)c(C)c2)CC1 (stereo not given) | -0.5 | 8.8 | i | 92.2* | -4.2
COc1ccc(C(C)=O)cc1COC(=O)CNC(=O)c1cc(C)cc(C)c1 | 1.6 | -14.5 | i | 52.9* | -4.8
CCOc1ccc(CN(CCO)CCO)cc1[N+](=O)[O-] | 1.5 | 1.4 | i | 90.3* | 2.0
C[C@H](CO)N1C[C@H](C)[C@H](CN(C)S(=O)(=O)c2ccc(F)cc2)Oc2ncc(Br)cc2C1=O | 0.4 | / | i | / | /
COCCC(=O)N1CCC(Oc2ccc(C(=O)N3CCC(N(C)C)C3)cc2)CC1 (stereo not given) | 1.7 | -1.9 | i | -102.7 | /
OC[C@H]1O[C@@H](n2cnc3c(NCc4ccco4)ncnc32)[C@H](O)[C@@H]1O | -4.2 | / | ? | / | /
COc1ccc(S(=O)(=O)n2c([N+](=O)[O-])cnc2C)c(C)c1C | 0.8 | -0.4 | i | -2.4 | /
CC(=O)N1c2ccc(S(=O)(=O)NCC3CCC(C(=O)N4CCCC(C)C4)CC3)cc2CC1C (stereo not given) | 1.8 | 2.2 | i | -7.5 | /
Cc1ccc(C2=CC(c3cccs3)n3nnnc3N2)cc1 (stereo not given) | 58.4 | 0.0 | i | -0.5 | /
Cc1[nH]c2ccc(C(=O)N3CCN(c4ccccc4Cl)CC3)cc2c1C | -1.0 | -0.4 | i | 3.8 | /
Cc1cccc(OCC(=O)N/N=C/c2cc([N+](=O)[O-])ccc2N2CCOCC2)c1 | -5.4 | -2.3 | i | -3.4 | /
CCN1CCN(Cc2nnc(-c3ccccc3)o2)CC1 | 1.8 | -4.3 | i | 9.7 | /
CC(C)(C)C(=O)NC(=S)Nc1ccc(Cc2ccncc2)cc1 | 1.7 | -3.7 | i | 15.3 | /
CCCCN(CCCC)CCn1cnc2c([nH]c3ccc(OC)cc32)c1=O | 2.8 | 5.2 | i | -3.8 | -12.3
CCOc1ccc(C(=O)NCCC2=CCCCC2)cc1OCC | 0.7 | 1.7 | i | 51.8* | -1.4
O=C(c1ccccc1)c1cc([N+](=O)[O-])ccc1N1CCOCC1 | 1.1 | -8.8 | / | 26.0 | 32.3
Cc1c(NC(=O)c2cc(C(C)C)on2)c(=O)n(-c2ccccc2)n1C | 0.5 | 3.5 | i | / | 11.8

From PubChem
